This is an account of results in ChEMBL document CHEMBL3227923, “Conformational analysis of podophyllotoxin and its congeners. Structure--activity relationship in microtubule assembly” (J Med Chem, 1979).

The species named for this experiment is Gallus gallus. Briefly: Inhibition of chicken brain microtubule polymerization after 30 mins. The procedure, abridged: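 Chicken brain microtubule assembly in vitro at 37 °C and neutral pH over a 30-min incubation. ID50 is the drug concentration giving 50% inhibition of assembly, averaged from triplicate experiments (standard deviation <15%).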

`COc1cc([C@@H]2c3cc4c(cc3C[C@H]3COC[C@@H]32)OCO4)cc(OC)c1OC` had an ID50 of 0.8 µM.

In the case of `COc1cc([C@@H]2c3cc4c(cc3C[C@H]3CS(=O)(=O)C[C@@H]32)OCO4)cc(OC)c1OC`, the ID50 was above 100 µM.

With `COc1cc([C@@H]2c3cc4c(cc3C[C@H]3CSC[C@@H]32)OCO4)cc(OC)c1OC`, the ID50 was 10 µM. To `COc1cc([C@@H]2c3cc4c(cc3[C@H](O)[C@H]3COC(=O)[C@H]23)OCO4)cc(OC)c1OC` belongs 0.6 µM. Regarding `COc1cc([C@@H]2c3cc4c(cc3[C@H](O)[C@H]3COC[C@H]23)OCO4)cc(OC)c1OC`, the ID50 is 1 µM.

On to `COc1cc([C@@H]2c3cc4c(cc3[C@H](O)[C@H]3CS(=O)(=O)C[C@H]23)OCO4)cc(OC)c1OC`, for which the ID50 is above 100 µM. Next, `COc1cc([C@@H]2c3cc4c(cc3[C@H](O)[C@H]3COC(=O)[C@@H]23)OCO4)cc(OC)c1OC`: 30 µM; `COc1cc([C@@H]2c3cc4c(cc3[C@H](O)[C@H]3CSC[C@H]23)OCO4)cc(OC)c1OC`: 10 µM; `COc1cc([C@@H]2c3cc4c(cc3[C@@H](O)[C@H]3COC(=O)[C@H]23)OCO4)cc(OC)c1OC`: 5 µM. To `COc1cc([C@@H]2c3cc4c(cc3C[C@H]3COC(=O)[C@@H]32)OCO4)cc(OC)c1OC` belongs 0.5 µM; to `COc1cc([C@@H]2c3cc4c(cc3C[C@H]3CCC[C@@H]32)OCO4)cc(OC)c1OC`, 5 µM.
